Results from ChEMBL document CHEMBL4257448, “Deciphering the origins of molecular toxicity of combretastatin A4 and its glycoconjugates: interactions with major drug transporters and their safety profiles in vitro and in vivo” (Medchemcomm, 2017).
Values after ≈ are worked out from the molar mass of the structure shown. Active and inactive are the calls of the source. The rule behind the calls is not given here.

Columns and labels:
[1] = Aqueous solubility of the compound after 1 hrs by HPLC-UV method; type: physicochemical; conditions: deionized water
In short: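 Shaken in tubes at 25 °C for 1 h, protected from light, then filtered through 0.2 μm filters; filtrate diluted in deionized water and quantified by reversed-phase HPLC-UV (C18 column, room temperature, methanol/water 70:30 v/v, 1.0 mL min−1).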

[2] = system: DU-145; test: Cytotoxicity against human DU145 cells assessed as reduction in cell viability up to 20 uM after 24 hrs by MTT assay; type: functional, cell-based
In short: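 Cells were grown as adherent monolayers at 37 °C in 5% CO2: SKOV3 in advanced DMEM, DU145 and MB231 in RPMI-1640 with glutamine and 10% FBS. They were seeded at 2000–7500 cells/well, treated on day 1 for 24 h with drug in DMSO (final DMSO <0.1%), then given MTT at 0.83 mg mL−1 final overnight. After SDS/HCl lysis, A570 was read as percent of drug-free control; five replicate wells.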

[3] = molecular target: T1, Solute carrier organic anion transporter family member 1B3 (Homo sapiens, UniProt Q9NPD5); test: Inhibition of human OATP1B3 expressed in HEK293 cells assessed as FMTX uptake after 5 mins by fluorescence assay; type: cell-based; conditions: for inhibition (INH): human, hek293, 5 min
T1 sequence (Q9NPD5 whole entry): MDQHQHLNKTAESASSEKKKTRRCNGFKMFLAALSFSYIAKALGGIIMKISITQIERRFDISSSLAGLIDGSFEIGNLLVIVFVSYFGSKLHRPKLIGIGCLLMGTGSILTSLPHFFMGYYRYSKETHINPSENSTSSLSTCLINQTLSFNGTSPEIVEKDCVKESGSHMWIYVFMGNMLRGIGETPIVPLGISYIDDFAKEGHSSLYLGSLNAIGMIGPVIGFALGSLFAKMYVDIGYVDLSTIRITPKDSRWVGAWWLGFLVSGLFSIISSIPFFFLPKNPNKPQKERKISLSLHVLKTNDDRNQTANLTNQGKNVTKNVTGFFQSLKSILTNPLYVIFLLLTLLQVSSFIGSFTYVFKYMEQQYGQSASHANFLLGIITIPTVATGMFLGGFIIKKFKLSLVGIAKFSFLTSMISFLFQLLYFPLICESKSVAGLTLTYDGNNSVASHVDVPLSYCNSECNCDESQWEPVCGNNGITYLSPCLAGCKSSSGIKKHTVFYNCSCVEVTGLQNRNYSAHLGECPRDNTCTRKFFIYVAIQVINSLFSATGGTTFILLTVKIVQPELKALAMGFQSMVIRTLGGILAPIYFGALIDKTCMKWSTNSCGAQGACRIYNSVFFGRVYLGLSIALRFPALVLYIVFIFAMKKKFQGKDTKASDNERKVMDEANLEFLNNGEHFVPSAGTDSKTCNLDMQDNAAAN
In short: (§1)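 Stably transfected HEK293 cells (human OAT1, OAT3, OCT1, OCT2, OATP1B3, OATP2B1) and mock cells were assayed 16 h after seeding in HEPES uptake buffer, pH 7.2, with fluorescent probe ± compound. Incubation was 5 min for OAT1/3 and OATPs, and 10 min for OCT1/2. Reference inhibitors were probenecid (OATs), quinine (OCTs) and rifampicin (OATPs). Uptake was stopped with ice-cold PBS and cells were lysed in Tris/Triton. Fluorescence was normalised to BCA protein; triplicates, repeated 2–3 times.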

[4] = molecular target: T2, Solute carrier family 22 member 1 (Homo sapiens, UniProt O15245); test: Inhibition of human OCT1 expressed in HEK293 cells assessed as Asp+ uptake after 10 mins by fluorescence assay; type: cell-based; conditions: for inhibition (INH): human, hek293, 10 min; in short: as §1
T2 sequence (O15245 whole entry): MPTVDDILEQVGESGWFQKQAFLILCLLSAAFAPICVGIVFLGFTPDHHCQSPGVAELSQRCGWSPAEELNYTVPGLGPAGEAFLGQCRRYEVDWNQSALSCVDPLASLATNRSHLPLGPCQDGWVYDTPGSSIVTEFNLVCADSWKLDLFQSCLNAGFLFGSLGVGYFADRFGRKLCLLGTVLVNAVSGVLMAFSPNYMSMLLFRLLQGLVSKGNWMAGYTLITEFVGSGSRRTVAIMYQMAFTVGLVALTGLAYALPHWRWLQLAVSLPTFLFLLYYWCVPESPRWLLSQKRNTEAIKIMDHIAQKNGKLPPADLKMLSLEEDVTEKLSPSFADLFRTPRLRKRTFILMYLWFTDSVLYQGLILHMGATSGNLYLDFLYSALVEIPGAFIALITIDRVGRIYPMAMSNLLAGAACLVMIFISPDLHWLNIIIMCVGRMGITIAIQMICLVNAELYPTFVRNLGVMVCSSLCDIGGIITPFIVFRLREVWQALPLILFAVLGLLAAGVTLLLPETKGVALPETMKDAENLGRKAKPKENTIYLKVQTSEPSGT

[5] = molecular target: T3, Solute carrier family 22 member 2 (Homo sapiens, UniProt O15244); test: Inhibition of human OCT2 expressed in HEK293 cells assessed as Asp+ uptake after 10 mins by fluorescence assay; type: cell-based; conditions: for inhibition (INH): human, hek293, 10 min; in short: as §1
T3 sequence (O15244 whole entry): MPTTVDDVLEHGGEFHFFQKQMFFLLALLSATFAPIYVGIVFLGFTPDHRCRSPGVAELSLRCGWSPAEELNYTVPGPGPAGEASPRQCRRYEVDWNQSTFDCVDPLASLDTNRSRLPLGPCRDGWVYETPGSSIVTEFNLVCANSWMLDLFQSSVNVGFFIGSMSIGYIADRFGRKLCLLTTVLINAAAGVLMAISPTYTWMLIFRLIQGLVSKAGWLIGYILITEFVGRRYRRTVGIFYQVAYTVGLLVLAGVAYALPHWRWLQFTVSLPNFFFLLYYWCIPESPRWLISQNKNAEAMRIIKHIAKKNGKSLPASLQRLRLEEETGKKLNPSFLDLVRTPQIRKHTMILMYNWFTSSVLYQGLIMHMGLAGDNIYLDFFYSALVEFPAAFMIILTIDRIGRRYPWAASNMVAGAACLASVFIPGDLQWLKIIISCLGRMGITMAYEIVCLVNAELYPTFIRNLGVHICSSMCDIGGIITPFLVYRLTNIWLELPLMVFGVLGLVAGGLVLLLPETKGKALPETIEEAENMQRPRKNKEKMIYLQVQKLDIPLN

[6] = system: HEK293; test: Cytotoxicity against HEK293 cells assessed as reduction in cell viability up to 200 uM after 10 mins by MTT assay; type: cell-based; conditions: human, hek293, 10 min
In short: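 HEK293-mock cells were exposed to 100 or 200 μM for 10 min. MTT was added at 0.83 mg mL−1 final and incubated overnight. Cells were lysed in 15% SDS/0.015 M HCl and absorbance was read at 570 nm. Viability is given as % of drug-free controls.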

[7] = molecular target: T2, Solute carrier family 22 member 1; test: Substrate activity at human OCT1 expressed in HEK293 cells assessed as compound uptake by HPLC-UV method; type: ADME, cell-based

Structure (SMILES)	solubility at 1 h [1]	Activity [2]	IC50 [3]	inhibition (INH) [3]	IC50 [4]	inhibition (INH) [4]	IC50 [5]	inhibition (INH) [5]	Activity [6]	Drug uptake [7]
COc1ccc(/C=C\c2cc(OC)c(OC)c(OC)c2)cc1O [COMBRETASTATIN A4]	3 µg/mL (≈ 9.48 µM)	Active	195 µM	Dose-dependent effect	> 200 µM	Dose-dependent effect	61.9 µM	Dose-dependent effect	Non-Toxic	Active
COc1ccc(/C=C\c2cc(OC)c(OC)c(OC)c2)cc1O[C@@H]1O[C@H](CO)[C@@H](O)[C@H](O)[C@H]1O	1830 µg/mL (≈ 3820 µM)	Active	> 200 µM	Dose-dependent effect	> 200 µM	Dose-dependent effect	> 200 µM	Dose-dependent effect	Non-Toxic	Not Active
